From PMC5289284 (Journal of medicinal chemistry, 2016)

Assays:
vps34 = vps34 (Homo sapiens, UniProt Q8NEB9); assay: vps34 lipid kinase membrane capture assay; format: biochemical; settings: for inhibition of vps34: concentrations up to 20 µM, MnCl2; for potency for vps34 compared with compound 1: relative to compound 1, Fig. 2A
Procedure, shortened: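 Recombinant vps34 (10nM) was preincubated 15 min with test compound diluted in 10% DMSO/kinase buffer. Cold ATP plus γ32P-ATP (final 10µM ATP, 2.5uCi) was added and the reaction ran 1 hour. Final buffer: 50mM HEPES pH 7.5, 0.1% CHAPS, 2mM MnCl2, 1mM EGTA, 2mM DTT, 100µM PI, 500ng/µL BSA, 2% DMSO. Product was spotted on nitrocellulose and washed in 1M NaCl/1% phosphoric acid.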

PI3Kγ = PI3Kγ (Homo sapiens, UniProt P48736); assay: PI3Kγ lipid kinase membrane capture assay; format: biochemical; settings: for fold selective over PI3Kγ: PI4KIIIβ versus PI3Kγ; for potency for PI3Kγ compared with compound 1: relative to compound 1, Fig. 2A
Sequence of PI3Kγ (P48736 whole entry): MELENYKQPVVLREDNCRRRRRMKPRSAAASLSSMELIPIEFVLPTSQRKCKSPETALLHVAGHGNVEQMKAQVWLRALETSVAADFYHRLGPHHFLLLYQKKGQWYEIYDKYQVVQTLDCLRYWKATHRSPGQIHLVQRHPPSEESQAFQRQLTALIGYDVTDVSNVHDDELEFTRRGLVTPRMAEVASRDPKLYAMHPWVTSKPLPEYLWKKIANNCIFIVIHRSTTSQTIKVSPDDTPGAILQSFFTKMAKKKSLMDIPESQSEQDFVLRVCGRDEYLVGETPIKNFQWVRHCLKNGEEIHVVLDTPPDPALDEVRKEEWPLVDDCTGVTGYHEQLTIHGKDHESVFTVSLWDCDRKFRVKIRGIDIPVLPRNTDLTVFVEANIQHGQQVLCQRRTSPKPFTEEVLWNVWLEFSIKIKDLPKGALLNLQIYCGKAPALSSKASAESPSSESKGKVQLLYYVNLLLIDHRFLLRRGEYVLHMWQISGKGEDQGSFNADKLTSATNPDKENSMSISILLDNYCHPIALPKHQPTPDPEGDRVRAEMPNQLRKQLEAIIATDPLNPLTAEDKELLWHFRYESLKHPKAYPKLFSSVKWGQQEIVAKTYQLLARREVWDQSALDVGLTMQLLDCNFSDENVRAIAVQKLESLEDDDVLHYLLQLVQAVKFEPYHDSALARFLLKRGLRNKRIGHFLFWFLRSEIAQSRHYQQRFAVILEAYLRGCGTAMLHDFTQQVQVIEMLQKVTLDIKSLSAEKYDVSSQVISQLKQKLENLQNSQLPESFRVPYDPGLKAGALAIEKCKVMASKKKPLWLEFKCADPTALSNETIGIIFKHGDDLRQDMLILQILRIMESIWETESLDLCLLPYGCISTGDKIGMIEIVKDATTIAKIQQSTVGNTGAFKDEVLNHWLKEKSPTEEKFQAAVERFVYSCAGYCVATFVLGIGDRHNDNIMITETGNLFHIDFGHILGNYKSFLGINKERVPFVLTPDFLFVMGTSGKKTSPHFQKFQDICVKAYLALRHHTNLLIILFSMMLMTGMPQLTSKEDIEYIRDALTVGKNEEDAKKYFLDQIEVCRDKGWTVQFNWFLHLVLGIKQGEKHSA
Procedure, shortened: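 Radiometric membrane-capture assay. For PI3Kγ, 5nM enzyme was preincubated 15 min with test compound, then cold ATP plus γ32P-ATP was added for 15 min. PI3Kγ final conditions: 50mM HEPES pH 7.5, 100mM NaCl, 0.03% CHAPS, 10mM MgCl2, 80µM PIP2, 10µM ATP, 1uCi. PI4KIIIβ ran 30 min with 2.5nM enzyme, 100µM PI, Bis-Tris Propane pH 7.5, Triton X-100, 10µM ATP, 1uCi. Both used 2% DMSO final.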

[1] = tested on: HCVcc genotype 2a reporter virus J6/JFH1-GLuc in Huh 7.5 cells; assay: HCV2a antiviral assay; format: cell-based, Hepatitis C virus; settings: Huh 7.5 cells stably infected with J6/JFH1-GLuc, three days incubation
PI3Kδ = PI3Kδ (Homo sapiens, UniProt O00329); assay: PI3Kδ lipid kinase membrane capture assay; format: biochemical; settings: for fold selective over PI3Kδ: PI4KIIIβ versus PI3Kδ; for potency for PI3Kδ compared with compound 1: relative to compound 1, Fig. 2A
Sequence of PI3Kδ (O00329 whole entry): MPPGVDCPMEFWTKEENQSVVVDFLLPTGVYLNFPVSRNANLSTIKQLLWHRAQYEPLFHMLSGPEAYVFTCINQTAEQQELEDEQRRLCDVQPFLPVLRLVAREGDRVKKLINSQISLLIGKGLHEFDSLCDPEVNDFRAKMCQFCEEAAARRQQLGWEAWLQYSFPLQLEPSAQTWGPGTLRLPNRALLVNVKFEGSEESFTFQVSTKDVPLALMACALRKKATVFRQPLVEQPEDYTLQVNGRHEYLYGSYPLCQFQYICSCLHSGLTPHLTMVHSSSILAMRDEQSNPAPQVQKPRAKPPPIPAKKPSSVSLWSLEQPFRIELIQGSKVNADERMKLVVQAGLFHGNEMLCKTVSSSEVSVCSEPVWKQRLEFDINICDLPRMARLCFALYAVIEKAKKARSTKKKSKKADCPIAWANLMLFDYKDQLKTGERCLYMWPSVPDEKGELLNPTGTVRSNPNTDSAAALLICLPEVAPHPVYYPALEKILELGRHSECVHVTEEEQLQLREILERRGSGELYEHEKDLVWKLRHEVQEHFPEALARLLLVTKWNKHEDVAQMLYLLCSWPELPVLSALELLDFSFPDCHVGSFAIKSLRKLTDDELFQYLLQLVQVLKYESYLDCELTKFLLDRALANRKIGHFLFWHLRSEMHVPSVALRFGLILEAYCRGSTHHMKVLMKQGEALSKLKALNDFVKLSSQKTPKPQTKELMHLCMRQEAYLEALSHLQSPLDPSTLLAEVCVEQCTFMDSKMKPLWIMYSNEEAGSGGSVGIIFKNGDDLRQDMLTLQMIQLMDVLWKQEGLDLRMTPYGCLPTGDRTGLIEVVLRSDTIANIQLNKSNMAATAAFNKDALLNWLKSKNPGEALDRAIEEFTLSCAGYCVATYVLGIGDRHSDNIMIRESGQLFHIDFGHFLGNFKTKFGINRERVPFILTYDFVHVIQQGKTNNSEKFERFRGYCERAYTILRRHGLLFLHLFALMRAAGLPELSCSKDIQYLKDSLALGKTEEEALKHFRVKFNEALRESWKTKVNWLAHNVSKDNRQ
Sequence of PI3Kδ (P27986 whole entry partner): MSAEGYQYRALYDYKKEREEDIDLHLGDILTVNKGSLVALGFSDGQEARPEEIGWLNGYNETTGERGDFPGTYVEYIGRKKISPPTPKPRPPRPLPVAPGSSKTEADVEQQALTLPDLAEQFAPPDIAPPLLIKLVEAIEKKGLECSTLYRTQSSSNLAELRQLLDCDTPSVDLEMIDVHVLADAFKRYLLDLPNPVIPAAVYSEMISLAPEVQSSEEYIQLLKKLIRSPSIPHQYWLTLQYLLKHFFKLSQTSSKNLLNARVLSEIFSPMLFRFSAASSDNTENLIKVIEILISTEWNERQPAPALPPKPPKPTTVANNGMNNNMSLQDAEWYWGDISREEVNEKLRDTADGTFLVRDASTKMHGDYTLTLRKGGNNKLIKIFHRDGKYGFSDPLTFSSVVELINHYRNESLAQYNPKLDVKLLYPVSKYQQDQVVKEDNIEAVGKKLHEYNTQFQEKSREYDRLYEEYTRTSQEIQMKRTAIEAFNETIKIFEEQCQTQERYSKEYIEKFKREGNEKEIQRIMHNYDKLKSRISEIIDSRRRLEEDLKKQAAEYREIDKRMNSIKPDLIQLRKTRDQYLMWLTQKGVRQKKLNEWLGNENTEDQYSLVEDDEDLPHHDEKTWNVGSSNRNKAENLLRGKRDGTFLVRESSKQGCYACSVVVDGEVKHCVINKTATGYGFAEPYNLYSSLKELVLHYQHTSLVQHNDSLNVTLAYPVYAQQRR

PI4KIIIβ = PI4KIIIβ (Homo sapiens, UniProt Q9UBF8); assay: PI4KIIIβ lipid kinase membrane capture assay; format: biochemical; settings: for potency for PI4KIIIβ compared with compound 1: relative to compound 1, Fig. 2A
Sequence of PI4KIIIβ (Q9UBF8 whole entry): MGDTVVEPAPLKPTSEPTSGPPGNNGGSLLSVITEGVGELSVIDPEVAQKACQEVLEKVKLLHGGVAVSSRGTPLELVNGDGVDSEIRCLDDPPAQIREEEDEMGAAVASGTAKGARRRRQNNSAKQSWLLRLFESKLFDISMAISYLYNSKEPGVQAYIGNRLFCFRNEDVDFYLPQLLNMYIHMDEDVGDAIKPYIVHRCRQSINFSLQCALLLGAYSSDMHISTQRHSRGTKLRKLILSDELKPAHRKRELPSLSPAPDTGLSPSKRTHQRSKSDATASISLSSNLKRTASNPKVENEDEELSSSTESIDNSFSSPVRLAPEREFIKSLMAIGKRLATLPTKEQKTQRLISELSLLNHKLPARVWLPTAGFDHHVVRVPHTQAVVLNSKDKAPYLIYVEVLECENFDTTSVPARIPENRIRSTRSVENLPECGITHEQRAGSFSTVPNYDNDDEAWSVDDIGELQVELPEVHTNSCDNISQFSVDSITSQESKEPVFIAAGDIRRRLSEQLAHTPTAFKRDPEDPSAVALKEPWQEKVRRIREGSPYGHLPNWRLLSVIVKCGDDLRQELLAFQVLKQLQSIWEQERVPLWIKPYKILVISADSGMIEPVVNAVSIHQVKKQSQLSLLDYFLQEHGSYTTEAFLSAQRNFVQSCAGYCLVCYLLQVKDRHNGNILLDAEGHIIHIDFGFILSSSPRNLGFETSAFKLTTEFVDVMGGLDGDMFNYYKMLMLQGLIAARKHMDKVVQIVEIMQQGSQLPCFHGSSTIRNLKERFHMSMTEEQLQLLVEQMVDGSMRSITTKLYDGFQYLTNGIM
Procedure, shortened: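 Recombinant PI4KIIIβ with a phosphoinositide substrate and γ32P-ATP in a membrane-capture format. Test compound diluted into 10% DMSO and kinase assay buffer. After the reaction, a 4 µL aliquot was spotted on 0.2 µm nitrocellulose, dried 5 min under a heat lamp, then washed once for 30 s and 6×5 min in 1M NaCl/1% phosphoric acid.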

Sequence of vps34 (Q8NEB9 whole entry): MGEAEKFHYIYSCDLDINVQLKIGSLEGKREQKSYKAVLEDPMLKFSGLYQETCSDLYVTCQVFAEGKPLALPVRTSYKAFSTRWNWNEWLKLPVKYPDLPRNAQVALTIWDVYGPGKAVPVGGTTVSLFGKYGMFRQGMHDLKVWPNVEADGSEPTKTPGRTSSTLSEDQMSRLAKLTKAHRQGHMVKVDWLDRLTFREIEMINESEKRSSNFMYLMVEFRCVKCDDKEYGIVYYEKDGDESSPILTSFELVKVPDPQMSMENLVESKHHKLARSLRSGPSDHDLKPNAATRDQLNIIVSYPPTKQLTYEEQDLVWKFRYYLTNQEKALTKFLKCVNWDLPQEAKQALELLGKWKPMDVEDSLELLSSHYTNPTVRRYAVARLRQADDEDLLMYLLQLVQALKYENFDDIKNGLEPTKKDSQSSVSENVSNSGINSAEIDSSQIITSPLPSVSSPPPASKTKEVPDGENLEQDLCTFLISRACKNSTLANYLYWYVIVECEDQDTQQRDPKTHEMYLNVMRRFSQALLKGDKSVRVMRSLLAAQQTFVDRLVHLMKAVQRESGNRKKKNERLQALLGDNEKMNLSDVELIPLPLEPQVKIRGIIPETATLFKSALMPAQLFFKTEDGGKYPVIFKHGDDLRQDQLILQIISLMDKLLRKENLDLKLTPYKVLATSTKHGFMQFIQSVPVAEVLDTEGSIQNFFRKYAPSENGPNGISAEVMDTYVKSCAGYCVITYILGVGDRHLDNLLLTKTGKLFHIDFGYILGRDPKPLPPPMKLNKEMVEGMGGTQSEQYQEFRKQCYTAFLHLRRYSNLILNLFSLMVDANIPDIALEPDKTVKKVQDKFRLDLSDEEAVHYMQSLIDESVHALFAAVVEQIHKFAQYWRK

| Compound | fold selective over PI3Kγ (PI3Kγ) [fold] | fold selective over PI3Kδ (PI3Kδ) [fold] | potency for PI4KIIIβ compared with compound 1 (PI4KIIIβ) | further results |
| --- | --- | --- | --- | --- |
| COc1ccc(-c2sc(NC(=O)C(C)(C)C)nc2C)cc1S(=O)(=O)Nc1ccc(O)cc1 [compound 10] | > 1000 | > 200 | – | inhibition of vps34 (vps34): no inhibition; anti-viral activity against Hepatitis C Virus and toxicity [1]: best combination of anti-viral efficacy, and lowest toxicity; fold selective for PI4KIIIβ across all enzymes tested (PI4KIIIβ; panel of nine related lipid kinases): > 200 fold |
| Cc1nc(NC(=O)C(C)(C)C)sc1-c1ccc(Cl)c(S(=O)(=O)NCCO)c1 [compound 4] | > 600 | – | – | – |
| Cc1nc(NC(=O)C2CCCC2)sc1-c1ccc(Cl)c(S(=O)(=O)NCCO)c1 [compound 5] | > 90 | – | – | – |
| CC(=O)Nc1nc(C)c(-c2ccc(Cl)c(S(=O)(=O)Nc3ccc(O)cc3)c2)s1 [compound 6] | – | – | large increase in potency | potency for vps34 compared with compound 1 (vps34): large increase in potency; potency for PI3Kγ compared with compound 1 (PI3Kγ): large increase in potency; potency for PI3Kδ compared with compound 1 (PI3Kδ): large increase in potency |
| COc1ccc(-c2sc(NC(C)=O)nc2C)cc1S(=O)(=O)NCCO [compound 3] | > 40 | > 40 | increase in potency | – |
| COc1ccc(-c2sc(NC(=O)C3CCCC3)nc2C)cc1S(=O)(=O)Nc1ccc(O)cc1 [compound 9] | > 140 | > 20 | – | inhibition of vps34 (vps34): no inhibition; anti-viral activity against Hepatitis C Virus and toxicity [1]: best combination of anti-viral efficacy, and lowest toxicity |
| CC(=O)Nc1nc(C)c(-c2ccc(Br)c(S(=O)(=O)NCCO)c2)s1 [compound 2] | – | – | slight increase in potency | potency for vps34 compared with compound 1 (vps34): slight increase in potency; potency for PI3Kγ compared with compound 1 (PI3Kγ): slight decrease in potency; potency for PI3Kδ compared with compound 1 (PI3Kδ): slight increase in potency |
| CC(=O)Nc1nc(C)c(-c2ccc(Cl)c(S(=O)(=O)Nc3ccc(F)cc3)c2)s1 [compound 7] | – | – | minimal differences in both potency and specificity | – |
